Active and inactive are the calls of the source. The calls are words filed in the database; no cut-off is given here.
Legend:
Progesterone receptor [1] = target: T1, Progesterone receptor (Homo sapiens, UniProt P06401); assay: Antagonist activity at human progesterone receptor expressed in HEK293 cells assessed as inhibition of […]-induced transcriptional activity by GRE-driven luciferase reporter gene assay; assay type: functional, cell-based
T1 sequence (P06401 whole entry): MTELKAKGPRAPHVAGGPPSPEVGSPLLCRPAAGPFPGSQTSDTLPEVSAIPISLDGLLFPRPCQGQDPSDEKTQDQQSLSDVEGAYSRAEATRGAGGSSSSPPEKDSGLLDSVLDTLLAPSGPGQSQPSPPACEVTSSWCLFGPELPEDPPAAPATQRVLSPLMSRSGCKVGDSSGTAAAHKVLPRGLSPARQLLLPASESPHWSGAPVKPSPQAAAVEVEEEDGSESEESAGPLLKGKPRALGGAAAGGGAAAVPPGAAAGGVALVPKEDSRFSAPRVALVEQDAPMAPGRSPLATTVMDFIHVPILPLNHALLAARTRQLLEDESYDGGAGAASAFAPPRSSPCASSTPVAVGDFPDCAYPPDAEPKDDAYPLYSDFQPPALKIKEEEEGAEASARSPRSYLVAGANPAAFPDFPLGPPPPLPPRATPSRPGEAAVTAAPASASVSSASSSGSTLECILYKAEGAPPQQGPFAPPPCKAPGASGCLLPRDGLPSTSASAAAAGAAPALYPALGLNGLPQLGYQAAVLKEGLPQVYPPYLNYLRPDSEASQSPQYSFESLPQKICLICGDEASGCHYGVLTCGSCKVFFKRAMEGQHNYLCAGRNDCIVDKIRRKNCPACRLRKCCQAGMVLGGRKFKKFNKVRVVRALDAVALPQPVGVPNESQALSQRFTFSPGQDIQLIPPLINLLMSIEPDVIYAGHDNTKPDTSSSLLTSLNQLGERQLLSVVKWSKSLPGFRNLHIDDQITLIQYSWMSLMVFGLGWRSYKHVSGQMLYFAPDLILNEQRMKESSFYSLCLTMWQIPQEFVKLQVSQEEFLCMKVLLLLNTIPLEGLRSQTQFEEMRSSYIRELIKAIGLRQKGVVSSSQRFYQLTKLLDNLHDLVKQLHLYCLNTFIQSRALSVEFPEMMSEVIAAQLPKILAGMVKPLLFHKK
How it was run: (§1)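 Transcription assay in HEK293 cells cotransfected with full-length human receptor. Values are geometric means of at least duplicate determinations.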

Progesterone receptor [2] = target: T1, Progesterone receptor; assay: Displacement of [3H]methyltrienolone from human progesterone receptor expressed in HEK293 cells; assay type: cell-based
How it was run: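 Competitive binding to recombinant full-length human receptors against tritium-labelled standards. Values are geometric means of at least duplicate determinations.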

Androgen receptor = target: T2, Androgen receptor (Homo sapiens, UniProt P10275); assay: Displacement of [3H]methyltrienolone from human androgen receptor expressed in HEK293 cells; assay type: cell-based
T2 sequence (P10275 whole entry): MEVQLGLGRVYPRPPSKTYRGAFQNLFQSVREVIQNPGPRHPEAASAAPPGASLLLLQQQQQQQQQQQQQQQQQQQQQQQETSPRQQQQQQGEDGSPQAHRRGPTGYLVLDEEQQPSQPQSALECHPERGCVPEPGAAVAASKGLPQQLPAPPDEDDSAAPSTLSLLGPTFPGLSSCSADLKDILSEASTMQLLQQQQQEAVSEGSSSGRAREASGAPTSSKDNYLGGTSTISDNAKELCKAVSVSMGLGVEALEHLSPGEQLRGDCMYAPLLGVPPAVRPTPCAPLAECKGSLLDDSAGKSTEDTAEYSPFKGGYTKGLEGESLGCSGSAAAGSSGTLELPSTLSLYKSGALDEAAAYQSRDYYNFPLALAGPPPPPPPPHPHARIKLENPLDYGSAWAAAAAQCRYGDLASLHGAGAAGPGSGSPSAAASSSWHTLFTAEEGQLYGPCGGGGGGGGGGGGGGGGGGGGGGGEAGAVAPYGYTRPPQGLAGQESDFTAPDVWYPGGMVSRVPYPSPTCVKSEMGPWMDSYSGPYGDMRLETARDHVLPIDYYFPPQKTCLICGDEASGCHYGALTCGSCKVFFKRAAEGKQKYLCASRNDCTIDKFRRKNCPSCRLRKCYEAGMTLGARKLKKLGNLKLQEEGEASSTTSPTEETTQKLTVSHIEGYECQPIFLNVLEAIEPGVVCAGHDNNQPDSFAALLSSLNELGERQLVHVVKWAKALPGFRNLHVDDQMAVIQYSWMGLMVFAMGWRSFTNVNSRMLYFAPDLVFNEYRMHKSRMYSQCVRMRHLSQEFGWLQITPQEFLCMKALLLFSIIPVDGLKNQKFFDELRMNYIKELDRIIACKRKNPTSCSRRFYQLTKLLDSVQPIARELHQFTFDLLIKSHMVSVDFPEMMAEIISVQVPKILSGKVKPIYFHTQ

[3] = target: T3, Progesterone receptor (Homo sapiens) (UniProt P06401); assay: Antagonist activity at human progesterone receptor expressed in HEK293 cells assessed as inhibition of […]-induced transcriptional activity by GRE-driven luciferase reporter gene assay relative to untreated control; assay type: functional, cell-based; parameters: concentration or dose not given beside the values; details: concentration not given here; how it was run: as §1
T3 sequence (whole entry): T1 sequence (P06401 whole entry)

[4] = target: T4, Mineralocorticoid receptor (Homo sapiens) (UniProt P08235); assay: Antagonist activity at human mineralocorticoid receptor expressed in HEK293 cells assessed as inhibition of […]-induced transcriptional activity by GRE-driven luciferase reporter gene assay relative to untreated control; assay type: functional, cell-based; parameters: concentration or dose not given beside the values; details: concentration not given here; how it was run: as §1
T4 sequence (whole entry): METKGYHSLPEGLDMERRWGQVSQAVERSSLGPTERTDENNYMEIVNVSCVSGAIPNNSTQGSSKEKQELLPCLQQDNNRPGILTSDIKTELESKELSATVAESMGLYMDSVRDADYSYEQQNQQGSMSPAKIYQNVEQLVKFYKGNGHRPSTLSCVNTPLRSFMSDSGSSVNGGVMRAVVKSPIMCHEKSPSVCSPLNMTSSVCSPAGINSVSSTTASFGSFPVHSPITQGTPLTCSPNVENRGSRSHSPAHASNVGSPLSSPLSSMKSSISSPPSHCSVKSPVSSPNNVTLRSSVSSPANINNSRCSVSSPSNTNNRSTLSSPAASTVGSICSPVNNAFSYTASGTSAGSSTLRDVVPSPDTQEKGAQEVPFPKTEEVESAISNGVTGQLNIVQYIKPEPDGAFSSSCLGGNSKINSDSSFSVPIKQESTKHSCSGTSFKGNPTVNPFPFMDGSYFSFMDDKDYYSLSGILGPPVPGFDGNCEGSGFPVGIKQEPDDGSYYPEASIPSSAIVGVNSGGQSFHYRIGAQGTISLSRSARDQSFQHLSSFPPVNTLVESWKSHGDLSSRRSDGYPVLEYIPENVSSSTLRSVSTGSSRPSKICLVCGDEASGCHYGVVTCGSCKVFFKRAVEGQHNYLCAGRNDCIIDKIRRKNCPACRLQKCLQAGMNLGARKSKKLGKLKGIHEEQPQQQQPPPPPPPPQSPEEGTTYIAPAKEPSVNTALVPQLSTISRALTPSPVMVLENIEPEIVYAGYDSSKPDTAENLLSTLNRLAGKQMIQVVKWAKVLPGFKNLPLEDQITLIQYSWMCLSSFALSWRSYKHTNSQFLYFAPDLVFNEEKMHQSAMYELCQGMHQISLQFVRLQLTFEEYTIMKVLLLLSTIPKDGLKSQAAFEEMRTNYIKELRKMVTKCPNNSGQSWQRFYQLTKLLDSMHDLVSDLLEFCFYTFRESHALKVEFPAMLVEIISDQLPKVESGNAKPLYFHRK

Oryctolagus cuniculus [5] = assay: Antagonist activity at progesterone receptor in estrogen-primed immature New Zealand White rabbit assessed as inhibition of progesterone-induced endometrial transformation at 1 mg/kg, sc by McPhail assay; assay type: functional, organism-based; parameters: dose 1 mg/kg
How it was run: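 Immature rabbits primed with estrogen, given progesterone 1 mg/kg with test compound at various sc doses. Endometrial transformation scored by McPhail Index.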

Rattus norvegicus = assay: Antagonist activity at progesterone receptor in orally dosed ovariectomized Sprague-Dawley rat assessed as reversal of R5020-induced down-regulation of estradiol-induced increase in complement 3 mRNA expression by C3 rat uterine assay; assay type: functional; details: po
How it was run: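 Ovariectomized rats dosed orally (mg/kg dose response). Estrogen (E2, 0.05 mg/kg) induces complement C3 mRNA in uterus. Progestin R5020 (0.1 mg/kg) down-regulates it. Read-out is reversal of the R5020 effect, expressed as fold over asoprisnil (5 mg/kg). ED50 derived from the dose response.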

Oryctolagus cuniculus [6] = assay: Agonist activity at progesterone receptor in estrogen-primed immature New Zealand White rabbit assessed as stimulation of progesterone-induced endometrial transformation at 30 mg/kg, sc by McPhail assay; assay type: functional, organism-based; parameters: dose 30 mg/kg
How it was run: (§2)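 Immature rabbits primed with estrogen, dosed sc without progesterone. Endometrial transformation scored by McPhail Index.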

Oryctolagus cuniculus [7] = assay: Agonist activity at progesterone receptor in sc dosed estrogen-primed immature New Zealand White rabbit assessed as stimulation of progesterone-induced endometrial transformation by McPhail assay; assay type: functional, organism-based; how it was run: as §2

Row | Structure (SMILES) | IC50 (Progesterone receptor [1]) [nM] | Ki (Progesterone receptor [2]) [nM] | Ki (Androgen receptor) [nM] | inhibition [3] [%] | inhibition [4] [%] | Activity (Oryctolagus cuniculus [5]) | ED50 (Rattus norvegicus) [mg/kg] | Activity (Oryctolagus cuniculus [6]) | Activity (Oryctolagus cuniculus [7])
1 | C[C@](c1ccc(F)cc1F)(c1c[nH]c2c(NS(C)(=O)=O)cccc12)C1CC1 | 2020 | 1230 | 676 | 94.5 | 87 |  |  |  | 
2 | COC[C@]1(OC)CC[C@H]2[C@@H]3CCC4=CC(=O)CCC4=C3[C@@H](c3ccc(/C=N/O)cc3)C[C@@]21C [ASOPRISNIL] |  |  |  |  |  | Active | 0.31 | Active | 
3 | CC#C[C@]1(O)CC[C@H]2[C@@H]3CCC4=CC(=O)CCC4=C3[C@@H](c3ccc(N(C)C)cc3)C[C@@]21C |  |  |  |  |  | Active |  |  | inactive
4 | C[C@@](c1ccc(F)cc1F)(c1c[nH]c2c(NS(C)(=O)=O)cccc12)C1CC1 | 715 | 464 | 211 | 89.7 | 62.9 |  |  |  | 

Source: ChEMBL document CHEMBL1671834, “Novel 3-aryl indoles as progesterone receptor antagonists for uterine fibroids” (ACS Med Chem Lett, 2011)
